{"data": "Experimental data gathered from unrelated publications", "NMUR1": "Neuromedin-U receptor 1 (NMUR1, Homo sapiens, UniProt Q9HB89)", "JAK2": "Tyrosine-protein kinase JAK2 (JAK2, Homo sapiens, UniProt O60674)", "note": "Protocols differ between the studies behind these lines."}
{"Compound": "CCOc1cc(-c2nncn2C)ccc1Nc1ncc2cc(C)nc(NCC(C)(C)C)c2n1", "target": "Mitogen-activated protein kinase 9 (MAPK9, Homo sapiens, UniProt P45984)", "test": "binding, competition with immobilised ligand", "measurement": "Kd", "value": "74 nM"}
{"Compound": "Cc1cnc(-c2ccc(-c3ccc(NC(=O)Nc4c(F)cc(F)cc4F)cc3F)c3c2C(=O)NC3)[nH]1", "target": "Proto-oncogene tyrosine-protein kinase receptor Ret (RET, Homo sapiens, UniProt P07949)", "test": "binding, competition with immobilised ligand", "measurement": "Kd", "value": "9.4 nM"}
{"Compound": "ON=Cc1ccc(-c2ccc(O)c(F)c2)c(Cl)c1O", "target": "Estrogen receptor beta (ESR2, Homo sapiens, UniProt Q92731)", "test": "reporter gene, agonist, luciferase", "measurement": "EC50", "value": "72 nM"}
{"Compound": "CC(=O)CC(c1ccccc1)c1c(O)c2ccccc2oc1=O (stereo not drawn)", "target": "Vitamin K epoxide reductase complex subunit 1-like protein 1 (Homo sapiens, UniProt Q8N0U8)", "test": "enzyme activity, inhibitor, fluorescence", "measurement": "Ki", "value": "95 nM"}
{"Compound": "Cc1ncsc1-c1ccc([C@H](C)NC(=O)[C@@H]2C[C@@H](O)CN2C(=O)[C@@H](NC(=O)CCCCCC(=O)N2CCC3(CC2)CCN(c2cncc(Nc4ncc(Cl)c(-c5cccc(-c6ccccc6)c5)n4)c2)C3=O)C(C)(C)C)cc1", "target": "Phosphatidylinositol 5-phosphate 4-kinase type-2 gamma (PIP4K2C, Homo sapiens, UniProt Q8TBX8)", "test": "protein level, degrader, western blot", "measurement": "DC50", "value": "24 nM"}
{"Compound": "O=C(/C=C/c1ccc(O)c2c1[C@H](C(=O)O[C@H](Cc1ccc(O)c(O)c1)C(=O)O)[C@@H](c1ccc(O)c(O)c1)O2)O[C@H](Cc1ccc(O)c(O)c1)C(=O)O", "target": "Platelet glycoprotein 4 (CD36, Homo sapiens, UniProt P16671)", "test": "binding, SPR", "measurement": "Kd", "value": "3740 nM"}
{"Compound": "CC(C)C[C@H](NC(=O)[C@H](Cc1ccccc1)NC(=O)[C@H](Cc1ccc(O)cc1)NC(=O)CNC(=O)[C@H](CCCNC(=N)N)NC(=O)[C@H](CO)NC(=O)[C@H](CCC(N)=O)NC(=O)[C@H](CO)NC(=O)[C@H](C)NC(=O)[C@H](Cc1ccccc1)NC(=O)[C@@H]1CCCN1C(=O)[C@H](CO)NC(=O)[C@H](CCC(N)=O)NC(=O)[C@H](Cc1ccccc1)NC(=O)[C@H](CCC(=O)O)NC(=O)[C@H](CCC(=O)O)NC(=O)[C@H](CC(=O)O)NC(=O)[C@@H](NC(=O)[C@H](CCCNC(=N)N)NC(=O)[C@@H](N)Cc1ccccc1)C(C)C)C(=O)N[C@@H](Cc1ccccc1)C(=O)N[C@@H](CCCNC(=N)N)C(=O)N1CCC[C@H]1C(=O)N[C@@H](CCCNC(=N)N)C(=O)N[C@@H](CC(N)=O)C(N)=O", "target": "NMUR1", "test": "inositol phosphate, agonist, TR-FRET", "measurement": "EC50", "value": "0.12 nM"}
{"Compound": "Cc1cc2nc3c(=O)[nH]c(=O)nc-3n(C[C@H](O)[C@H](O)[C@H](O)COP(=O)(O)OP(=O)(O)OC[C@H]3O[C@@H](n4cnc5c(N)ncnc54)[C@H](O)[C@@H]3O)c2cc1C", "target": "Alpha-crystallin B chain (CRYAB, Homo sapiens, UniProt P02511)", "test": "binding", "setting": "lysate", "measurement": "Kd", "value": "152 nM"}
{"Compound": "CC(=O)Nc1cc(Oc2ccc3c(c2)CCN3C(=O)Nc2ccc(CN3CCN(C)CC3)c(C(F)(F)F)c2)ncn1", "target": "JAK2", "test": "enzyme activity, inhibitor, ELISA", "measurement": "Ki", "value": "22000 nM"}
{"Compound": "Nc1ccn([C@@H]2O[C@H](COP(=O)(O)OP(=O)(O)OP(=O)(O)O)[C@@H](O)[C@H]2O)c(=O)n1", "target": "virB (Shigella flexneri, UniProt P0A247)", "test": "binding, ITC", "measurement": "Kd", "value": "9300 nM"}
{"Compound": "CC(C)C[C@H](NC(=O)[C@H](Cc1ccccc1)NC(=O)[C@@H](N)Cc1ccc(O)cc1)C(=O)N[C@@H](Cc1ccccc1)C(=O)N[C@@H](CCCNC(=N)N)C(=O)N1CCC[C@H]1C(=O)N[C@@H](CCCNC(=N)N)C(=O)N[C@@H](CC(N)=O)C(N)=O", "target": "NMUR1", "test": "β-arrestin recruitment, agonist", "measurement": "EC50", "value": "1.7 nM"}
{"Compound": "COc1ccc2c(Oc3ccc4c(C(=O)Nc5ccccc5N)cccc4c3)ccnc2c1", "target": "JAK2", "test": "enzyme activity, inhibitor", "measurement": "IC50", "value": "> 500 nM"}
